ChEMBL document CHEMBL3124872, “Discovery and early development of TMC647055, a non-nucleoside inhibitor of the hepatitis C virus NS5B polymerase” (J Med Chem, 2014)
Calls of active or inactive are those of the source. The calls are words filed in the database; no cut-off is given here.

Key:
[1] = Cytotoxicity against human HuH7 cells; format: cell-based, Huh-7
Hepatitis C virus [2] = assay: Antiviral activity against Hepatitis C virus genotype 1b infected in human HuH7 cells after 72 hrs by luciferase reporter gene assay in presence of 40% human plasma relative to control; format: functional, Hepacivirus hominis, Huh-7
[3] = Cytotoxicity against human MT4 cells; format: cell-based
[4] = Binding affinity to His6-tagged Hepatitis C virus Con 1b NS5B delta21 RNA dependent RNA polymerase expressed in Escherichia coli Rosetta 2 (DE3) by surface plasmon resonance analysis; parameters: species or system Hepatitis C virus (isolate Con1)
In short: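 Surface plasmon resonance binding to NS5B polymerase of the stated genotype; association and dissociation rate constants measured, from which Kd and residence half-life were derived; median Kd reported.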

Hepatitis C virus [5] = assay: Antiviral activity against Hepatitis C virus genotype 1b infected in human HuH7 cells after 72 hrs by luciferase reporter gene assay; format: functional, organism-based, Hepacivirus hominis; conditions: Huh-7, 72 h
[6] = Drug uptake in Sprague-Dawley rat liver at 10 mg/kg, po after 7 hrs; format: ADME, organism-based; parameters: dose 10 mg/kg, route oral; conditions: read-out: Drug uptake
[7] = Plasma clearance in Sprague-Dawley rat at 2 mg/kg, iv and 10 mg/kg, po; format: ADME, organism-based
[8] = Ratio of drug level in liver to plasma in Sprague-Dawley rat at 10 mg/kg, po after 7 hrs; format: ADME, organism-based; parameters: dose 10 mg/kg, route oral
[9] = Oral bioavailability in Sprague-Dawley rat at 10 mg/kg; format: ADME, organism-based; conditions: in vivo
[10] = Drug metabolism in human liver microsomes at 5 uM after 15 mins; format: ADME; conditions: read-out: Drug metabolism
In short: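 Stability in human liver microsomes: test compound at 5 μM, incubated 15 min; reported as percentage of compound metabolized.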

[11] = Drug metabolism in rat liver microsomes after 15 mins; format: ADME; conditions: read-out: Drug metabolism
Hepatitis C virus [12] = assay: Antiviral activity against Hepatitis C virus genotype 1b infected in human HuH7 assessed as clearance of replicon cells at 0.25 uM preincubated for 2 weeks followed by 3 week rebound phase by RT-PCR analysis; format: functional, organism-based; conditions: Hepacivirus hominis, Huh-7
In short: (§1)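 Huh7-Luc replicon cells incubated 14 days with compound alone or in combination, followed by a 3-week rebound phase without inhibitor; replicon RNA followed for clearance and rebound.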

Hepatitis C virus [13] = assay: Antiviral activity against Hepatitis C virus genotype 1b infected in human assessed as reduction in plasma HCV RNA level administered for 10 days measured on day 11; format: functional, organism-based; conditions: Hepacivirus hominis
In short: (§2)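 HCV genotype 1a- and 1b-infected patients received oral 1000 mg b.i.d. together with an NS3/4A protease inhibitor at 150 mg q.d. for 10 days. The read-out was the median decrease in plasma HCV RNA (log10 IU/mL) at day 11.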

Hepatitis C virus [14] = assay: Antiviral activity against Hepatitis C virus genotype 1a infected in human assessed as reduction in plasma HCV RNA level administered for 10 days measured on day 11; format: functional, organism-based; conditions: Hepacivirus hominis, subtype 1a; in short: as §2
Hepatitis C virus [15] = assay: Antiviral activity against Hepatitis C virus genotype 1b infected in human HuH7 assessed as rebound of replicon RNA at 0.25 uM preincubated for 2 weeks followed by 3 week rebound phase by RT-PCR analysis; format: functional, organism-based; conditions: Hepacivirus hominis, Huh-7; in short: as §1
Hepatitis C virus [16] = assay: Antiviral activity against Hepatitis C virus genotype 1b infected in human HuH7 assessed as suppression of formation of resistant colonies at 0.2 uM preincubated for 2 weeks followed by 3 week rebound phase by RT-PCR analysis; format: functional, organism-based; conditions: Hepacivirus hominis, Huh-7
In short: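 Colony formation test in Huh7-Luc replicon cells incubated for 2−3 weeks with inhibitor alone (0.20 μM), scored for formation of resistant colonies.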

With `COc1ccc2c(c1)C=C1Cn3c-2c(C2CCCCC2)c2ccc(cc23)C(=O)NS(=O)(=O)N(C)CCCCCCN(C)C1=O` the CC50 [1] was > 25 µM, the “fold change (FC)” value (Hepatitis C virus [2]) was 10 and the CC50 [3] was > 25 µM. The Kd [4] was 0.0008 µM.

With `COc1ccc2c(c1)C=C1Cn3c-2c(C2CCCCC2)c2ccc(cc23)C(=O)NS(=O)(=O)N(C)CCCCN(C)C1=O` the CC50 [1] was > 25 µM, the CC50 [3] was > 25 µM and the EC50 (Hepatitis C virus [5]) was 0.075 µM.

In the case of `COc1ccc2c(c1)C=C1Cn3c-2c(C2CCCCC2)c2ccc(cc23)C(=O)NS(=O)(=O)N(C)CCCN(C)C1=O`, the CC50 [1] is reported as > 25 µM, the “fold change (FC)” value (Hepatitis C virus [2]) is reported as 10 and the CC50 [3] is reported as > 25 µM. The Kd [4] was 0.007 µM.

In the case of `COc1ccc2c(c1)C=C1Cn3c-2c(C2CCCCC2)c2ccc(cc23)C(=O)NS(=O)(=O)N(C)CCCCCNC1=O`, the concentration at 7 h [6] is reported as 6320 ng/g, the CC50 [1] is reported as > 25 µM and the “fold change (FC)” value (Hepatitis C virus [2]) is reported as 10. The CC50 [3] was > 25 µM and the Kd [4] was 0.0009 µM.

For `COc1ccc2c(c1)C=C1Cn3c-2c(C2CCCCC2)c2ccc(cc23)C(=O)NS(=O)(=O)N(C)CCN(C)CCNC1=O`, the CC50 [1] was > 25 µM, the “fold change (FC)” value (Hepatitis C virus [2]) was 10 and the CC50 [3] was > 25 µM.

For `COc1ccc2c(c1)C=C1Cn3c-2c(C2CCCCC2)c2ccc(cc23)C(=O)NS(=O)(=O)N2CCN(CCNC1=O)CC2`, the CC50 [1] was > 25 µM, the “fold change (FC)” value (Hepatitis C virus [2]) was 10 and the CC50 [3] was > 25 µM. For the same compound, the Kd [4] was 0.025 µM.

With `CN1CCOCCN(C)S(=O)(=O)NC(=O)c2ccc3c(C4CCCCC4)c4n(c3c2)CC(=Cc2cc(Cl)ccc2-4)C1=O` the CC50 [1] was > 25 µM, the “fold change (FC)” value (Hepatitis C virus [2]) was 10 and the CC50 [3] was > 25 µM. The Kd [4] was 0.0015 µM.

In the case of `CN1CCOCCN(C)S(=O)(=O)NC(=O)c2ccc3c(C4CCCCC4)c4n(c3c2)CC(=Cc2cc(F)ccc2-4)C1=O`, the concentration at 7 h [6] is reported as 6560 ng/g, the CC50 [1] is reported as > 25 µM and the “fold change (FC)” value (Hepatitis C virus [2]) is reported as 10. The CC50 [3] was > 25 µM.

With `COc1ccc2c(c1)C=C1Cn3c-2c(C2CCCCC2)c2ccc(cc23)C(=O)NS(=O)(=O)N(C)CCCCNC1=O` the CC50 [1] was > 25 µM, the “fold change (FC)” value (Hepatitis C virus [2]) was 10 and the CC50 [3] was > 25 µM. The Kd [4] was 0.0071 µM.

With `COc1ccc2c(c1)C=C1Cn3c-2c(C2CCCCC2)c2ccc(cc23)C(=O)NS(=O)(=O)NCCCCN(C)C1=O` the CC50 [1] was > 25 µM, the “fold change (FC)” value (Hepatitis C virus [2]) was 10 and the CC50 [3] was > 25 µM. The Kd [4] was 0.015 µM.

With `COc1ccc2c(c1)C=C1Cn3c-2c(C2CCCCC2)c2ccc(cc23)C(=O)NS(=O)(=O)N(C)CCN2CCN(CC2)C1=O` the concentration at 7 h [6] was 299 ng/g, the CC50 [1] was > 25 µM and the “fold change (FC)” value (Hepatitis C virus [2]) was 10. For the same compound, the CC50 [3] was > 25 µM.

With `COc1ccc2c(c1)C[C@@H]1Cn3c-2c(C2CCCCC2)c2ccc(cc23)C(=O)NS(=O)(=O)N(C)CCOCCN(C)C1=O` the concentration at 7 h [6] was 898 ng/g, the CC50 [1] was > 25 µM and the “fold change (FC)” value (Hepatitis C virus [2]) was 10. For the same compound, the CC50 [3] was > 25 µM.

For `COc1ccc2c(c1)C[C@H]1Cn3c-2c(C2CCCCC2)c2ccc(cc23)C(=O)NS(=O)(=O)N(C)CCOCCN(C)C1=O`, the CC50 [1] was > 25 µM, the “fold change (FC)” value (Hepatitis C virus [2]) was 10 and the CC50 [3] was > 25 µM.

With `COc1ccc2c(c1)[C@@H]1C[C@]13Cn1c-2c(C2CCCCC2)c2ccc(cc21)C(=O)NS(=O)(=O)N(C)CCOCCN(C)C3=O` the concentration at 7 h [6] was 3200 ng/g, the CC50 [1] was > 25 µM and the “fold change (FC)” value (Hepatitis C virus [2]) was 10. The CC50 [3] was > 25 µM, the clearance [7] was 86.7 mL/min/kg and the Kp at 7 h [8] was 38. For the same compound, the bioavailability [9] was 51%, the metabolised at 0.25 h, 5 µM [10] was 95% and the metabolised at 0.25 h [11] was 70%. It also gave an EC50 (Hepatitis C virus [5]) of 0.04 µM.

For `COc1ccc2c(c1)C=C1CN(C)CCCCN(C)S(=O)(=O)NC(=O)c3ccc4c(C5CCCCC5)c-2n(c4c3)C1`, the CC50 [1] was > 25 µM, the “fold change (FC)” value (Hepatitis C virus [2]) was 10 and the CC50 [3] was > 25 µM. The EC50 (Hepatitis C virus [5]) was 2.34 µM.

In the case of `COc1ccc2c(c1)[C@H]1C[C@@]13Cn1c-2c(C2CCCCC2)c2ccc(cc21)C(=O)NS(=O)(=O)N(C)CCOCCN(C)C3=O`, the CC50 [1] is reported as > 25 µM, the “fold change (FC)” value (Hepatitis C virus [2]) is reported as 10 and the CC50 [3] is reported as > 25 µM. It also gave an EC50 (Hepatitis C virus [5]) of 0.8 µM.

For `COc1ccc2c(O[C@@H]3C[C@H]4C(=O)N[C@]5(C(=O)NS(=O)(=O)C6CC6)C[C@H]5/C=C\CCCCN(C)C(=O)[C@@H]4C3)cc(-c3nc(C(C)C)cs3)nc2c1C`, the Activity (Hepatitis C virus [12]) was “inactive”, the Activity (Hepatitis C virus [13]) was “Active” and the Activity (Hepatitis C virus [14]) was “Active”. For the same compound, the Activity (Hepatitis C virus [15]) was “inactive” and the Activity (Hepatitis C virus [16]) was “inactive”.
